Active and inactive are the calls of the source. No cut-off for these calls is given here.
Assays:
[1] = system: Leishmania donovani; assay: Antileishmanial activity against promastigote forms of Leishmania donovani MHOM/ET/67/HU3 after 3 days by MTT assay; assay type: functional, organism-based; conditions: MHOM/ET/67/HU3, 72 h
Procedure, shortened: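 Log-phase promastigotes at 10^6 cells/mL in supplemented M-199. Serial dilutions gave final concentrations of 100 µM to 50 nM, in triplicate. Incubated 3 days at 27 °C, dark, 5% CO2. Viability read by MTT reduction, with Triton X100/HCl lysis and absorbance at 570 nm. IC50 ± SD.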

[2] = Cytotoxicity against Swiss mouse peritoneal macrophages at 20 uM after 5 days by MTT assay; assay type: cell-based, Peritoneal macrophage cell
Procedure, shortened: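 Thioglycolate-elicited peritoneal macrophages from female Swiss mice, 5 × 10^4/well in RPMI 1640 with 10% FCS, 25 mM Hepes and 2 mM L-glutamine. Washed at 4 h to remove fibroblasts. Drug-containing medium added at 48 h, stopped at day 5. Viability read by MTT.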

[3] = system: Trypanosoma brucei brucei; assay: Trypanocidal activity against Trypanosoma brucei brucei by drug incubation infectivity test; assay type: functional; conditions: read-out: MEC
[4] = system: Leishmania donovani; assay: Antileishmanial activity against amastigotes forms of Leishmania donovani MHOM/ET/67/HU3 infected in Swiss mouse peritoneal macrophages at 20 uM after 5 days; assay type: functional, organism-based
Procedure, shortened: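 Peritoneal macrophages from female Swiss mice (18–20 g) infected after 24 h with stationary-phase L. donovani promastigotes at 10 parasites per macrophage. Free promastigotes removed at 18 h, then amastigotes treated. Medium with drug renewed at 48 h, stopped at day 5. Percentage of infected macrophages scored microscopically after Giemsa staining. Run in triplicate.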

[5] = system: Plasmodium berghei; assay: Antimalarial activity against chloroquine-sensitive Plasmodium berghei NK-173 infected in Swiss albino mouse assessed as host survival at 51.5 mg/kg, ip administered 4 times per day for 3 days measured on day 30; assay type: functional; conditions: NK-173, ip, route intraperitoneal
Procedure, shortened: (§1)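 Female Swiss albino mice (18–20 g) were infected i.v. on day 0 with 10^6 parasitized RBC in 0.2 ml PBS from a donor mouse, in groups of 10. Dosing was i.p. over days 0–3 and stopped if toxicity appeared. Chloroquine control was 100 µmoles/kg. Giemsa tail smears and RBC counts were taken on days 4, 7, 8, 9, 10 and 14. Mice were followed for deaths.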

[6] = system: Plasmodium berghei; assay: Antimalarial activity against chloroquine-sensitive Plasmodium berghei NK-173 infected in Swiss albino mouse assessed as reduction parasitemia at 51.5 mg/kg, ip treated […] by Giemsa staining relative to control; assay type: functional; design: scale not given: the % may be the effect or the level left; conditions: route intraperitoneal
Procedure, shortened: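 Four-day Peters test in female Swiss albino mice (18–20 g), groups of 10. Infected i.v. on day 0 with 10^6 parasitized RBC in 0.2 ml PBS, then dosed i.p. on days 0–3, stopped if toxicity appeared. Parasitemia read from Giemsa-stained tail-blood smears and reported as % reduction at day 4.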

[7] = system: Plasmodium berghei; assay: Antimalarial activity against chloroquine-sensitive Plasmodium berghei NK-173 infected in Swiss albino mouse assessed as quantal survival at 51.5 mg/kg, ip administered 4 times per day for 3 days measured on day 7; assay type: functional, organism-based; design: dose 51.5 mg/kg; procedure, shortened: as §1
[8] = system: Mus musculus; assay: Toxicity in chloroquine-sensitive Plasmodium berghei NK-173 infected Swiss albino mouse assessed as mortality at 51.5 mg/kg, ip administered 4 times per day for 3 days measured up to 4 days; assay type: organism-based; design: dose 51.5 mg/kg, route intraperitoneal; conditions: in vivo; procedure, shortened: as §1
[9] = system: Plasmodium berghei; assay: Antimalarial activity against chloroquine-sensitive Plasmodium berghei NK-173 infected in Swiss albino mouse assessed as quantal survival at 51.5 mg/kg, ip administered 4 times per day for 3 days measured on day 8; assay type: functional, organism-based; design: dose 51.5 mg/kg; procedure, shortened: as §1
[10] = system: Plasmodium berghei; assay: Antimalarial activity against chloroquine-sensitive Plasmodium berghei NK-173 infected in Swiss albino mouse assessed as quantal survival at 51.5 mg/kg, ip administered 4 times per day for 3 days measured on day 10; assay type: functional, organism-based; design: dose 51.5 mg/kg; procedure, shortened: as §1
[11] = system: Plasmodium berghei; assay: Antimalarial activity against chloroquine-sensitive Plasmodium berghei NK-173 infected in Swiss albino mouse assessed as quantal survival at 51.5 mg/kg, ip administered 4 times per day for 3 days measured on day 14; assay type: functional, organism-based; design: dose 51.5 mg/kg; procedure, shortened: as §1
[12] = system: Plasmodium berghei; assay: Antimalarial activity against chloroquine-sensitive Plasmodium berghei NK-173 infected in Swiss albino mouse assessed as quantal survival at 51.5 mg/kg, ip administered 4 times per day for 3 days measured on day 9; assay type: functional, organism-based; design: dose 51.5 mg/kg; procedure, shortened: as §1
[13] = system: Plasmodium falciparum; assay: Antimalarial activity against Plasmodium falciparum 3D7 infected in human O positive erythrocytes assessed as reduction of parasite growth after 24 to 44 hrs by Giemsa staining; assay type: functional, organism-based
Procedure, shortened: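 Sorbitol-synchronized ring-stage 3D7 parasites in O+ erythrocytes (5% v/v suspension, 0.5% parasitemia) exposed to compounds from DMSO stock for 44 h at 37 °C. Growth measured by pLDH ELISA after freeze-thaw hemolysis and by Giemsa thin smears at 24 and 44 h, counting at least 5000 erythrocytes. Expressed as % reduction against medium-only control.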

[14] = system: Mus musculus; assay: Toxicity in chloroquine-sensitive Plasmodium berghei NK-173 infected Swiss albino mouse assessed as mortality at 100 mg/kg, ip administered 4 times per day for 3 days measured up to 4 days; assay type: organism-based; design: dose 100 mg/kg, route intraperitoneal; conditions: in vivo; procedure, shortened: as §1
[15] = system: Plasmodium berghei; assay: Antimalarial activity against chloroquine-sensitive Plasmodium berghei NK-173 infected in Swiss albino mouse assessed as host survival at 100 mg/kg, ip administered 4 times per day for 3 days measured on day 30; assay type: functional; conditions: NK-173, ip, route intraperitoneal; procedure, shortened: as §1
[16] = system: Plasmodium berghei; assay: Antimalarial activity against chloroquine-sensitive Plasmodium berghei NK-173 infected in Swiss albino mouse assessed as quantal survival at 100 mg/kg, ip administered 4 times per day for 3 days measured on day 14; assay type: functional, organism-based; design: dose 100 mg/kg; procedure, shortened: as §1
[17] = system: Plasmodium berghei; assay: Antimalarial activity against chloroquine-sensitive Plasmodium berghei NK-173 infected in Swiss albino mouse assessed as quantal survival at 100 mg/kg, ip administered 4 times per day for 3 days measured on day 10; assay type: functional, organism-based; design: dose 100 mg/kg; procedure, shortened: as §1
[18] = system: Plasmodium berghei; assay: Antimalarial activity against chloroquine-sensitive Plasmodium berghei NK-173 infected in Swiss albino mouse assessed as quantal survival at 100 mg/kg, ip administered 4 times per day for 3 days measured on day 7; assay type: functional, organism-based; design: dose 100 mg/kg; procedure, shortened: as §1
[19] = system: Plasmodium berghei; assay: Antimalarial activity against chloroquine-sensitive Plasmodium berghei NK-173 infected in Swiss albino mouse assessed as quantal survival at 100 mg/kg, ip administered 4 times per day for 3 days measured on day 8; assay type: functional, organism-based; design: dose 100 mg/kg; procedure, shortened: as §1

SMILES: CCCCCCCCCCCCCCCCOP(=O)([O-])OCC[N+](C)(C)C [MILTEFOSINE]
- IC50 [1]: 4.26 µM
- CC50 at 120 h [2]: 15.8 µM

SMILES: Clc1cccc(Cl)c1/C(=C1\C=CC=N1)c1ccc[nH]1
- IC50 [1]: 5.55 µM
- minimal effective concentration [3]: 12.5 µM
- CC50 at 120 h [2]: > 100 µM
- Activity [4]: inactive

SMILES: O=C1CCCN1c1c2nc(c(-c3ccccc3)c3ccc([nH]3)c(Br)c3nc(c(-c4ccccc4)c4ccc1[nH]4)C=C3)C=C2
- IC50 [1]: 6.37 µM
- minimal effective concentration [3]: 6.25 µM
- CC50 at 120 h [2]: > 100 µM
- Activity [4]: inactive

SMILES: CCN(CC)CCCC(C)Nc1ccnc2cc(Cl)ccc12 (centres undefined) [CHLOROQUINE]
- survival at 51.5 mg/kg [5]: 100%
- Activity [6]: 100%
- Survival [7]: Active
- Activity [8]: Non-toxic
- Survival [9]: Active
- Survival [10]: Active
- Survival [11]: Active
- Survival [12]: Active

SMILES: C1=C/C(=C(\c2ccccc2)c2ccc[nH]2)N=C1
- IC50 [1]: 5.23 µM
- minimal effective concentration [3]: 25 µM
- CC50 at 120 h [2]: > 100 µM
- Activity [4]: inactive

SMILES: O=C1CCC(C(O)(c2ccccc2)c2ccccc2)N1c1c2nc(c(-c3ccccc3)c3ccc([nH]3)c(N3C(=O)CCC3C(O)(c3ccccc3)c3ccccc3)c3nc(c(-c4ccccc4)c4ccc1[nH]4)C=C3)C=C2 (centres undefined)
- IC50 [1]: 53 µM
- minimal effective concentration [3]: 50 µM
- CC50 at 120 h [2]: > 100 µM
- Activity [4]: inactive

SMILES: COc1cc(C(c2ccc[nH]2)c2ccc[nH]2)cc(OC)c1OC
- IC50 [1]: ≥ 100 µM
- minimal effective concentration [3]: 100 µM
- CC50 at 120 h [2]: > 100 µM
- Activity [4]: inactive

SMILES: O=Cc1c2nc(c(-c3cccc(Br)c3)c3ccc(cc4nc(c(-c5cccc(Br)c5)c5ccc1[nH]5)C=C4)[nH]3)C=C2
- IC50 [1]: ≥ 100 µM
- minimal effective concentration [3]: > 100 µM
- CC50 at 120 h [2]: > 100 µM
- IC50 [13]: > 20 µM
- Activity [4]: inactive

SMILES: COc1cc(/C(=C2\C=CC=N2)c2ccc[nH]2)cc(OC)c1OC
- IC50 [1]: 4.71 µM
- minimal effective concentration [3]: 25 µM
- CC50 at 120 h [2]: > 100 µM
- Activity [4]: inactive

SMILES: O=C1CC[C@@H](C(=O)O)N1 [PIDOLIC ACID]
- Activity [14]: Non-toxic
- survival at 100 mg/kg [15]: 0%
- Survival [16]: inactive
- Survival [17]: inactive
- Survival [18]: Active
- Survival [19]: Active

SMILES: c1ccc(C(c2ccc[nH]2)c2ccc[nH]2)cc1
- IC50 [1]: ≥ 100 µM
- minimal effective concentration [3]: > 100 µM
- CC50 at 120 h [2]: > 100 µM
- Activity [4]: inactive

SMILES: O=Cc1c2nc(c(-c3ccccc3)c3ccc(cc4nc(c(-c5ccccc5)c5ccc1[nH]5)C=C4)[nH]3)C=C2
- IC50 [1]: ≥ 100 µM
- minimal effective concentration [3]: > 100 µM
- CC50 at 120 h [2]: > 100 µM
- IC50 [13]: > 20 µM
- Activity [4]: inactive

SMILES: COc1cc(-c2c3nc(cc4ccc([nH]4)c(-c4cc(OC)c(OC)c(OC)c4)c4nc(cc5ccc2[nH]5)C=C4)C=C3)cc(OC)c1OC
- IC50 [1]: ≥ 100 µM
- minimal effective concentration [3]: > 100 µM
- CC50 at 120 h [2]: > 100 µM
- IC50 [13]: > 20 µM
- Activity [4]: inactive

SMILES: Fc1c(F)c(F)c(/C(=C2\C=CC=N2)c2ccc[nH]2)c(F)c1F
- IC50 [1]: 3.61 µM
- minimal effective concentration [3]: 12.5 µM
- CC50 at 120 h [2]: > 100 µM
- Activity [4]: inactive

SMILES: COC(=O)[C@@H]1CCC(=O)N1c1c2nc(c(-c3cc(OC)c(OC)c(OC)c3)c3ccc(cc4nc(c(-c5cc(OC)c(OC)c(OC)c5)c5ccc1[nH]5)C=C4)[nH]3)C=C2
- IC50 [1]: ≥ 100 µM
- CC50 at 120 h [2]: > 100 µM
- Activity [4]: inactive

SMILES: COC(=O)[C@@H]1CCC(=O)N1c1c2nc(c(-c3cc(OC)c(OC)c(OC)c3)c3ccc([nH]3)c(N3C(=O)CC[C@H]3C(=O)OC)c3nc(c(-c4cc(OC)c(OC)c(OC)c4)c4ccc1[nH]4)C=C3)C=C2
- IC50 [1]: ≥ 100 µM
- minimal effective concentration [3]: 100 µM
- CC50 at 120 h [2]: > 100 µM
- Activity [4]: inactive

SMILES: C1=Cc2nc1cc1ccc([nH]1)c(-c1ccccc1)c1nc(cc3ccc([nH]3)c2-c2ccccc2)C=C1
- IC50 [1]: ≥ 100 µM
- minimal effective concentration [3]: > 100 µM
- CC50 at 120 h [2]: > 100 µM
- IC50 [13]: > 20 µM
- Activity [4]: inactive

SMILES: Brc1c2nc(c(-c3ccccc3)c3ccc([nH]3)c(Br)c3nc(c(-c4ccccc4)c4ccc1[nH]4)C=C3)C=C2
- IC50 [1]: ≥ 100 µM
- minimal effective concentration [3]: > 100 µM
- CC50 at 120 h [2]: > 100 µM
- IC50 [13]: 0.2 µM
- Activity [4]: inactive

SMILES: Brc1ccccc1C(c1ccc[nH]1)c1ccc[nH]1
- IC50 [1]: 44.7 µM
- minimal effective concentration [3]: > 100 µM
- CC50 at 120 h [2]: > 100 µM
- Activity [4]: inactive

SMILES: Brc1ccccc1/C(=C1\C=CC=N1)c1ccc[nH]1
- IC50 [1]: 5.38 µM
- minimal effective concentration [3]: 50 µM
- CC50 at 120 h [2]: > 100 µM
- Activity [4]: inactive

SMILES: O=C1CCCN1c1c2nc(c(-c3ccccc3)c3ccc([nH]3)c(N3CCCC3=O)c3nc(c(-c4ccccc4)c4ccc1[nH]4)C=C3)C=C2
- IC50 [1]: ≥ 100 µM
- minimal effective concentration [3]: > 100 µM
- CC50 at 120 h [2]: > 100 µM
- Activity [4]: inactive

SMILES: N=C(N)c1ccc(OCCCCCOc2ccc(C(=N)N)cc2)cc1 [PENTAMIDINE]
- IC50 [1]: 3.1 µM
- minimal effective concentration [3]: 5 µM
- CC50 at 120 h [2]: 26.3 µM

SMILES: Fc1c(F)c(F)c(C(c2ccc[nH]2)c2ccc[nH]2)c(F)c1F
- IC50 [1]: 44.1 µM
- minimal effective concentration [3]: > 100 µM
- CC50 at 120 h [2]: > 100 µM
- Activity [4]: inactive

From ChEMBL document CHEMBL2417506, “Synthesis and antiprotozoal activity of original porphyrin precursors and derivatives” (Eur J Med Chem, 2013)
